≈ marks a conversion by molar mass, not a printed value.
Legend:
Pseudomonas aeruginosa = assay: Antimicrobial activity against Pseudomonas aeruginosa ATCC 27853 incubated for 20 hrs by microdilution method; type: functional; conditions: ATCC 27853, 20 h
In short: (§1)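 Broth microdilution MIC testing done following CLSI guidelines.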

[1] = Therapeutic index, ratio of CC50 for human HaCaT cells to 1/2 times MIC for Staphylococcus aureus ATCC 25923; type: toxicity; conditions: read-out: TI
Enterococcus faecium = assay: Antimicrobial activity against Enterococcus faecium ATCC 19433 incubated for 20 hrs by microdilution method; type: functional; conditions: ATCC 19433, 20 h; in short: as §1
Bacillus subtilis = assay: Inhibition of N-terminal LgBiT-fused Bacillus subtilis NusB expressed in Escherichia coli BL21(DE3)pLysS interaction with C- terminal SmBiT-fused Bacillus subtilis NusE expressed in Escherichia coli BL21(DE3)pLysS at 100 uM preincubated for 10 mins followed by NusE addition and measured after 10 mins by nano-glo luciferase assay relative to control
In short: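 NusB and NusE were mixed 1:1 at 1 µM in PBS, with compound at 100 µM. The read-out was percent inhibition of the NusB-NusE interaction.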

[2] = microbe, parasite or virus in culture; conditions: Enterobacter cloacae, ATCC 13047, 20 h
[3] = Therapeutic index, ratio of CC50 for human A549 cells to 1/2 times MIC for Staphylococcus aureus ATCC 25923; type: toxicity; conditions: read-out: TI
[4] = Cytotoxicity against human A549 cells assessed as reduction in cell viability after 48 to 72 hrs by MTT assay; type: cell-based
Acinetobacter baumannii = assay: Antimicrobial activity against Acinetobacter baumannii ATCC 19606 incubated for 20 hrs by microdilution method; type: functional; conditions: ATCC 19606 = CIP 70.34 = JCM 6841, 20 h; in short: as §1
[5] = Cytotoxicity against human HaCaT cells assessed as reduction in cell viability after 48 to 72 hrs by MTT assay; type: cell-based
Streptococcus pneumoniae = assay: Antimicrobial activity against Streptococcus pneumoniae ATCC 49619 incubated for 20 hrs by microdilution method; type: functional; conditions: ATCC 49619, 20 h; in short: as §1
Staphylococcus aureus [6] = assay: microbe, parasite or virus in culture; conditions: ATCC 25923, 20 h
Staphylococcus aureus [7] = assay: microbe, parasite or virus in culture; conditions: ATCC 29213, 20 h

Molecule C#Cc1cccc(NCc2cc(Cl)cc(Cl)c2O)c1 has an MIC (Pseudomonas aeruginosa) of over 256 µg/mL, a selectivity ratio [1] of 32 and an MIC (Enterococcus faecium) of 32 µg/mL (≈ 110 µM). It also gave an inhibition (Bacillus subtilis) of 50.6%, an MIC [2] of over 256 µg/mL and a selectivity ratio [3] of 33. The CC50 [4] was 112 µM, the MIC (Acinetobacter baumannii) was over 256 µg/mL and the CC50 [5] was 108 µM. The MIC (Streptococcus pneumoniae) was 256 µg/mL (≈ 876 µM), the MIC (Staphylococcus aureus [6]) was 2 µg/mL (≈ 6.85 µM) and the MIC (Staphylococcus aureus [7]) was 4 µg/mL (≈ 13.7 µM).
Molecule O=[N+]([O-])c1ccc(O)c(/C=N/c2cccc(Cl)c2)c1 has an MIC (Pseudomonas aeruginosa) of over 256 µg/mL, a selectivity ratio [1] of 69 and an MIC (Enterococcus faecium) of over 256 µg/mL. The inhibition (Bacillus subtilis) was 66.5%, the MIC [2] was over 256 µg/mL and the selectivity ratio [3] was 76. The CC50 [4] was 274 µM, the MIC (Acinetobacter baumannii) was 256 µg/mL (≈ 925 µM) and the CC50 [5] was 250 µM. For the same molecule, the MIC (Streptococcus pneumoniae) was 64 µg/mL (≈ 231 µM), the MIC (Staphylococcus aureus [6]) was 2 µg/mL (≈ 7.23 µM) and the MIC (Staphylococcus aureus [7]) was 16 µg/mL (≈ 57.8 µM).
O=[N+]([O-])c1ccc(O)c(CNC2CCCCC2)c1 showed an MIC (Pseudomonas aeruginosa) of over 256 µg/mL, an MIC (Enterococcus faecium) of over 256 µg/mL and an inhibition (Bacillus subtilis) of 58.2%. It also gave an MIC [2] of over 256 µg/mL, an MIC (Acinetobacter baumannii) of over 256 µg/mL and an MIC (Streptococcus pneumoniae) of over 256 µg/mL. For the same molecule, the MIC (Staphylococcus aureus [6]) was over 256 µg/mL and the MIC (Staphylococcus aureus [7]) was over 256 µg/mL.
In the case of C#Cc1cccc(/N=C/c2ccc([N+](=O)[O-])cc2O)c1, the MIC (Pseudomonas aeruginosa) is reported as over 256 µg/mL, the MIC (Enterococcus faecium) is reported as over 256 µg/mL and the inhibition (Bacillus subtilis) is reported as 46.7%. For the same molecule, the MIC [2] was over 256 µg/mL, the MIC (Acinetobacter baumannii) was over 256 µg/mL and the MIC (Streptococcus pneumoniae) was 128 µg/mL (≈ 481 µM). The MIC (Staphylococcus aureus [6]) was 64 µg/mL (≈ 240 µM) and the MIC (Staphylococcus aureus [7]) was 256 µg/mL (≈ 961 µM).
In the case of C#Cc1ccc(/N=C/c2cc([N+](=O)[O-])ccc2O)cc1, the MIC (Pseudomonas aeruginosa) is reported as over 256 µg/mL, the MIC (Enterococcus faecium) is reported as 128 µg/mL (≈ 481 µM) and the inhibition (Bacillus subtilis) is reported as 76.3%. It also gave an MIC [2] of over 256 µg/mL, an MIC (Acinetobacter baumannii) of over 256 µg/mL and an MIC (Streptococcus pneumoniae) of 64 µg/mL (≈ 240 µM). It also gave an MIC (Staphylococcus aureus [6]) of 4 µg/mL (≈ 15 µM) and an MIC (Staphylococcus aureus [7]) of 16 µg/mL (≈ 60.1 µM).
